Experiment [1] can be described thus: Inhibition of Plasmodium falciparum falcipain-3 expressed in Escherichia coli. An outline of the steps:
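Refolded recombinant enzyme from E. coli, 2 nM, in 100 mM sodium acetate pH 5.5 with 500 μM CHAPS and 10 mM DTT, DMSO up to 1%. H-D-Val-Leu-Arg-AFC at 150 μM final. Reaction started by enzyme addition; fluorescence monitored 1 h at room temperature. IC50 derived from percent activity plotted against inhibitor concentration.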

Experiment [2] can be described thus: Inhibition of Plasmodium falciparum falcipain-2 expressed in Escherichia coli. An outline of the steps: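 Recombinant E. coli-expressed, refolded enzyme at 0.25 nM in 100 mM sodium acetate pH 5.5, 500 μM CHAPS, 10 mM DTT, DMSO ≤1%. Substrate H-D-Val-Leu-Arg-AFC at 30 μM final. Inhibitor dilutions mixed with substrate, enzyme added last; fluorescence followed 1 h at room temperature. IC50 from percent activity versus concentration.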

Experiment [3] has as its system Plasmodium falciparum. The experiment is described as follows: Antiplasmodial activity against Plasmodium falciparum W2 after 48 hrs. In kind it is functional, organism-based. The note with it: W2, 48 h. An outline of the steps:
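W2 P. falciparum grown in human erythrocytes, 2% hematocrit, RPMI with 10% human serum or 0.5% AlbuMAX II; sorbitol-synchronized. Serial dilutions from DMSO stocks added at ring stage for 48 h, medium and drug renewed at 24 h. Cells fixed in 1% formaldehyde, stained with YOYO-1, parasitemia counted by flow cytometry; IC50 from percent parasitemia versus untreated controls.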

pIC50: −log10 of the molar value.

Take `CN1CCN(Cc2ccc(C(=O)NN(CC3CC3)c3nc(C#N)ncc3Br)cc2)CC1`: the negative-log IC50 (pIC50) in experiment [1] was 6.48; in experiment [2], 8.30; in experiment [3], 5.97.

Regarding `CCC(CC)N(NC(=O)c1ccc(CN2CCN(C)CC2)cc1)c1nc(C#N)ncc1Br`, the pIC50 in experiment [1] was 5.69; in experiment [2], 6.73; in experiment [3], 5.79.

As to `CC(C)CN(NC(=O)Cc1ccc(OCCN2CCOCC2)cc1)c1nc(C#N)ncc1Cl`, the pIC50 was 8.10 in experiment [1], 9.00 in experiment [2] and 6.39 in experiment [3].

For `CC(C)CN(NC(=O)C(C)(C)c1ccc(OCCN2CCOCC2)cc1)c1nc(C#N)ncc1Cl`, the pIC50 in experiment [1] was 7.74; in experiment [2] it was 8.40; in experiment [3], 6.09.

`CC1CCC(N(NC(=O)c2ccc(CN3CCN(C)CC3)cc2)c2nc(C#N)ncc2Br)C1` (centres undefined): the pIC50 in experiment [1] was 7.35; in experiment [2], 9.05; in experiment [3], 7.17.

Turning to `CC(C)CN(NC(=O)c1cc2cc(OCCN3CCNCC3)ccc2o1)c1nc(C#N)ncc1Cl`, the pIC50 in experiment [1] is 6.97; in experiment [2], 9.00; in experiment [3], 7.12.

In the case of `CC(C)CN(c1nc(C#N)ncc1Br)N(CCCN1CCN(C)CC1)C(=O)c1ccccc1`, the pIC50 in experiment [1] was 7.11; in experiment [2], 8.15; in experiment [3], 6.78.

As for `CC(C)CN(c1nc(C#N)ncc1Br)N(CCCN1CCN(C)CC1)C(=O)c1ccc(F)cc1`, the figures for the pIC50 in experiment [1], in experiment [2] and in experiment [3] were 6.98, 8.05 and 6.46, respectively.

On to `CN1CCN(Cc2ccc(C(=O)NN(CC3(C)CCCCC3)c3nc(C#N)ncc3Br)cc2)CC1`, for which the pIC50 in experiment [1] was 7.77; in experiment [2] it was 8.30; in experiment [3], 5.83.

Turning to `CC(C)CN(NC(=O)Cc1ccc(CN2CCN(C)CC2)cc1)c1nc(C#N)ncc1Br`, the pIC50 was 8.30 in experiment [1], 9.10 in experiment [2] and 7.55 in experiment [3].

As for `CN1CCN(Cc2ccc(C(=O)NN(Cc3ccco3)c3nc(C#N)ncc3Br)cc2)CC1`, the pIC50 in experiment [1] is 6.74; in experiment [2], 8.40; in experiment [3] it was 6.14.

In the case of `CN1CCN(Cc2ccc(C(=O)NN(Cc3ccccc3)c3nc(C#N)ncc3Br)cc2)CC1`, the results for the pIC50 in experiment [1], in experiment [2] and in experiment [3] were 6.47, 8.30 and 5.63, respectively.

As for `CN1CCN(Cc2ccc(C(=O)NN(CC3CC=CC3)c3nc(C#N)ncc3Br)cc2)CC1`, the pIC50 was 7.80 in experiment [1], 9.15 in experiment [2] and 7.01 in experiment [3].

On to `CC(C)CN(NC(=O)c1ccc(N2CCOCC2)nc1)c1nc(C#N)ncc1Br`, for which the pIC50 is 7.28 in experiment [1], 9.70 in experiment [2] and 5.82 in experiment [3].

In the case of `C[C@H]1CCC[C@H]1N(NC(=O)c1ccc(CN2CCN(C)CC2)cc1)c1nc(C#N)ncc1Br` (relative stereo), the pIC50 in experiment [1] is 7.39; in experiment [2] it was 8.70; in experiment [3] it was 7.09.

Turning to `CN1CCN(Cc2ccc(C(=O)NN(c3nc(C#N)ncc3Br)C3CCCCC3)cc2)CC1`, the pIC50 was 8.22 in experiment [1], 9.30 in experiment [2] and 7.57 in experiment [3].

With `CCC(CC)CN(NC(=O)c1ccc(CN2CCN(C)CC2)cc1)c1nc(C#N)ncc1Br`, the pIC50 in experiment [1] was 7.36; in experiment [2], 8.70; in experiment [3], 6.71.

For `CC(C)CN(c1nc(C#N)ncc1Br)N(CCCN1CCN(C)CC1)C(=O)Cc1ccccc1`, the pIC50 is 7.57 in experiment [1], 8.22 in experiment [2] and 6.67 in experiment [3].

In the case of `CC(C)CN(NC(=O)c1ccc(CN2CCN(C)CC2)o1)c1nc(C#N)ncc1Br`, the pIC50 in experiment [1] was 7.92; in experiment [2], 9.15; in experiment [3] it was 7.68.

Regarding `CN1CCN(Cc2ccc(C(=O)NN(c3nc(C#N)ncc3Br)C3CCCC3)cc2)CC1`, the pIC50 in experiment [1] is 7.96; in experiment [2], more than 9.30; in experiment [3], 7.62.

With `CC(=O)NC1CCC(N(NC(=O)c2ccc(CN3CCN(C)CC3)cc2)c2nc(C#N)ncc2Br)CC1` (centres undefined), the figures for the pIC50 in experiment [1], in experiment [2] and in experiment [3] were 7.06, 8.10 and 5.88, respectively.

Consider `CN1CCN(Cc2ccc(C(=O)NN(c3nc(C#N)ncc3Br)C3CCCC3(C)C)cc2)CC1` (centres undefined), for which the pIC50 in experiment [1] was 6.96; in experiment [2], 8.70; in experiment [3], 6.98.

In the case of `CC(C)CN(NC(=O)c1cc2cccc(CN3CCN(C)CC3)c2o1)c1nc(C#N)ncc1Br`, the pIC50 in experiment [1] was 7.21; in experiment [2], 9.40; in experiment [3], 7.32.

As for `CC(C)CN(NC(=O)c1ccc(N2CCN(C)CC2)cc1)c1nc(C#N)ncc1Br`, the figures for the pIC50 in experiment [1], in experiment [2] and in experiment [3] were 7.49, more than 9.70 and 7.48, respectively.

Regarding `CCCCC(CCCC)CN(NC(=O)c1ccc(CN2CCN(C)CC2)cc1)c1nc(C#N)ncc1Br`, the pIC50 is 6.18 in experiment [1], 6.53 in experiment [2] and 6.25 in experiment [3].

For `CN1CCN(Cc2ccc(C(=O)NN(CC3CCCO3)c3nc(C#N)ncc3Br)cc2)CC1` (centres undefined), the results for the pIC50 in experiment [1], in experiment [2] and in experiment [3] were 7.00, 7.85 and 5.73, respectively.

In the case of `CC(C)CN(NC(=O)c1cc2cc(CN3CCN(C)CC3)ccc2o1)c1nc(C#N)ncc1Br`, the values for the pIC50 in experiment [1], in experiment [2] and in experiment [3] were 7.54, more than 9.30 and 7.52, respectively.

Consider `CC(C)CN(NC(=O)c1cc(CN2CCN(C)CC2)on1)c1nc(C#N)ncc1Br`, for which the pIC50 in experiment [1] is 7.34; in experiment [2] it was 9.00; in experiment [3] it was 7.48.

For `CCC(C)CN(NC(=O)c1ccc(CN2CCN(C)CC2)cc1)c1nc(C#N)ncc1Br` (centres undefined), the values for the pIC50 in experiment [1], in experiment [2] and in experiment [3] were 7.46, 9.05 and 7.62, respectively.

`CC(C)CN(c1nc(C#N)ncc1Cl)N(CCCN1CCN(C)CC1)C(=O)Cc1ccccc1`: the figures for the pIC50 in experiment [1], in experiment [2] and in experiment [3] were 7.11, 7.96 and 6.97, respectively.

With `CC(C)CN(NC(=O)c1ccc(CN2CCN(C)CC2)s1)c1nc(C#N)ncc1Br`, the pIC50 in experiment [1] was 7.92; in experiment [2], 9.70; in experiment [3] it was 8.00.

`CC(C)CN(NC(=O)Cc1ccc(OCCN2CCOCC2)cc1)c1nc(C#N)ncc1Br`: the pIC50 is 8.30 in experiment [1], 9.15 in experiment [2] and 7.19 in experiment [3].

For the compound `CN1CCN(Cc2ccc(C(=O)NN(CCC(C)(C)C)c3nc(C#N)ncc3Br)cc2)CC1`, the pIC50 in experiment [1] is 7.41; in experiment [2] it was 8.52; in experiment [3], 5.82.

Turning to `CC(C)CN(NC(=O)C(C)(C)c1ccc(OCCN2CCOCC2)cc1)c1nc(C#N)ncc1Br`, the pIC50 was 7.89 in experiment [1], 8.52 in experiment [2] and 6.10 in experiment [3].

As to `CC(C)CN(NC(=O)c1ccc(-c2ccc(CN3CCN(C)CC3)cc2)o1)c1nc(C#N)ncc1Br`, the pIC50 was 8.30 in experiment [1], more than 9.30 in experiment [2] and 7.77 in experiment [3].

With `CC(C)N(NC(=O)c1ccc(CN2CCN(C)CC2)cc1)c1nc(C#N)ncc1Br`, the results for the pIC50 in experiment [1], in experiment [2] and in experiment [3] were 5.86, 7.54 and 6.40, respectively.

Take `CN1CCN(Cc2ccc(C(=O)NN(CC3CCOCC3)c3nc(C#N)ncc3Br)cc2)CC1`: the figures for the pIC50 in experiment [1], in experiment [2] and in experiment [3] were 6.87, 7.96 and 6.51, respectively.

For the compound `CCCC(CCC)CN(NC(=O)c1ccc(CN2CCN(C)CC2)cc1)c1nc(C#N)ncc1Br`, the figures for the pIC50 in experiment [1], in experiment [2] and in experiment [3] were 6.10, 7.09 and 5.92, respectively.

For `CN1CCN(Cc2ccc(C(=O)NN(CCc3ccccc3)c3nc(C#N)ncc3Br)cc2)CC1`, the pIC50 is 6.98 in experiment [1], 7.64 in experiment [2] and 5.66 in experiment [3].

Take `CN1CCN(Cc2ccc(C(=O)NN(CC3CCCC3)c3nc(C#N)ncc3Br)cc2)CC1`: the negative logarithm of the IC50 (pIC50) in experiment [1] is 8.22; in experiment [2] it was 9.30; in experiment [3], 7.48.

For `CCCN1CCN(Cc2ccc(CC(=O)NN(CC(C)C)c3nc(C#N)ncc3Br)cc2)CC1`, the pIC50 in experiment [1] is 8.52; in experiment [2] it was 9.70; in experiment [3], 7.74.

For `CC(C)CN(NC(=O)c1ccc(OCCN2CCOCC2)cc1)c1nc(C#N)ncc1Br`, the pIC50 in experiment [1] is 6.84; in experiment [2], 8.52; in experiment [3], 6.21.

Take `CC(C)CN(NC(=O)C(C)(C)c1ccc(CN2CCN(C)CC2)cc1)c1nc(C#N)ncc1Br`: the pIC50 in experiment [1] is 7.68; in experiment [2], 8.52; in experiment [3] it was 6.63.

Take `CC(C)CN(NC(=O)c1ccc(-c2ccc(CN3CCN(C)CC3)cc2)nc1)c1nc(C#N)ncc1Br`: the pIC50 was 7.59 in experiment [1], more than 9.30 in experiment [2] and 7.80 in experiment [3].

Take `CN1CCN(Cc2ccc(C(=O)NN(CCC3CCCC3)c3nc(C#N)ncc3Br)cc2)CC1`: the pIC50 in experiment [1] was 7.35; in experiment [2], 8.40; in experiment [3], 6.75.

As for `CC(C)CN(NC(=O)c1ccc(OCCN2CCOCC2)cc1)c1nc(C#N)ncc1Cl`, the pIC50 in experiment [1] is 7.05; in experiment [2], 8.70; in experiment [3], 6.06.

Consider `CC(C)CN(NC(=O)c1ccc(-c2cccc(CN3CCN(C)CC3)c2)nc1)c1nc(C#N)ncc1Br`, for which the values for the pIC50 in experiment [1], in experiment [2] and in experiment [3] were 7.42, 9.70 and 7.66, respectively.

Consider `CC(C)CN(NC(=O)c1cncc(-c2cccc(CN3CCN(C)CC3)c2)c1)c1nc(C#N)ncc1Br`, for which the pIC50 in experiment [1] was 8.40; in experiment [2], more than 9.30; in experiment [3], 8.70.

Values taken from ChEMBL document CHEMBL1212900, “Falcipain inhibitors: optimization studies of the 2-pyrimidinecarbonitrile lead series” (J Med Chem, 2010).
